{"source": "ChEMBL document CHEMBL5674883", "about": "“The Heterochromatin Landscape in Migrating Cells and the Importance of H3K27me3 for Associated Transcriptome Alterations” (Cells, 2018)", "format_in_all_cases": "cell-based", "key": {"[1]": {"molecular_target": "Histone-lysine N-methyltransferase EZH2 (Mus musculus) (UniProt Q61188)", "sequence (Q61188 whole entry)": "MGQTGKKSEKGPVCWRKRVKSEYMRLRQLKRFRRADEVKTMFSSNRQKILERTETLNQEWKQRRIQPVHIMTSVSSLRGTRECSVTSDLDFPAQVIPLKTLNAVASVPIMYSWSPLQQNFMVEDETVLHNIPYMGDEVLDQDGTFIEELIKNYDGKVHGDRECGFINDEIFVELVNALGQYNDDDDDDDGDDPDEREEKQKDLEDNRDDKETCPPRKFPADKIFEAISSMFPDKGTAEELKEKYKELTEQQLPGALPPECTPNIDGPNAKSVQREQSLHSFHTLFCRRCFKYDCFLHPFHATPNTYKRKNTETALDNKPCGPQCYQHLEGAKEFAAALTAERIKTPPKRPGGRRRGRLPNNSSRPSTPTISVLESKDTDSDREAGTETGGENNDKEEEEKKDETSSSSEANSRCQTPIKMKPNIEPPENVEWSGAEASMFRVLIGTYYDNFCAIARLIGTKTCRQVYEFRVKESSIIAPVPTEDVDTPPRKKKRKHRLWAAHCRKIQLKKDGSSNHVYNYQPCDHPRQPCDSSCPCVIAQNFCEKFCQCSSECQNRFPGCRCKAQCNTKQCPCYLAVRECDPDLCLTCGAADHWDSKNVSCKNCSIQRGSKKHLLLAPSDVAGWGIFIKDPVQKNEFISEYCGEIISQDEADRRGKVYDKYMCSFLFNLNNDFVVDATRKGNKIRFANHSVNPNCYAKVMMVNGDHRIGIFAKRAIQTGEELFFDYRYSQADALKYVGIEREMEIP", "experiment": "Inhibition of EZH2 in mouse B16-F1 migrating cells assessed as fold change in H3K27me3-independent regulated Eva1a-mRNA expression at 3 uM measured by ChIP-seq analysis relative to control cells", "procedure,_shortened": "(§1)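 Confluent B16-F1 cells on fibronectin-coated plates were scratched at multiple sites, washed once with DMEM and left to migrate 3 h in growth medium (37 °C, 7% CO2); unscratched cells served as control. GSK343 (3 µM) was added 3 h before lysis. Poly A mRNA was sequenced (RNA-seq), with 5 replicates for untreated and 3 for treated cells. Differential expression was called by linear model with batch correction, at FDR <0.05 and fold change ≥1.3.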"}, "[2]": {"molecular_target": "Histone-lysine N-methyltransferase EZH2 (Mus musculus) (UniProt Q61188)", "experiment": "Inhibition of EZH2 in mouse B16-F1 migrating cells assessed as fold change in H3K27me3-buffered regulated Ccdc18-mRNA expression at 3 uM measured by […] analysis relative to control cells", "procedure,_shortened": "(§2)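 Confluent B16-F1 cells on fibronectin-coated plates, cultured at 37 °C and 7% CO2, were scratched at multiple sites to induce migration. They were then held 3 h in growth medium containing 3 µM GSK343, with the inhibitor added 3 h before lysis. Unscratched cells served as controls. Poly A mRNA was analysed by RNA-seq (n=3 GSK343, n=5 controls). Linear models removed batch effects, and buffered genes were those altered only under GSK343 (FDR <0.05, fold change >1.3).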"}, "[3]": {"molecular_target": "Histone-lysine N-methyltransferase EZH2 (Mus musculus) (UniProt Q61188)", "experiment": "Inhibition of EZH2 in mouse B16-F1 migrating cells assessed as fold change in H3K27me3-buffered regulated Tfcp2-mRNA expression at 3 uM measured by […] analysis relative to control cells", "procedure,_shortened": "as §1"}, "[4]": {"molecular_target": "Histone-lysine N-methyltransferase EZH2 (Mus musculus) (UniProt Q61188)", "experiment": "Inhibition of EZH2 in mouse B16-F1 migrating cells assessed as fold change in H3K27me3-independent regulated Adgrg1-mRNA expression at 3 uM measured by […] analysis relative to control cells", "procedure,_shortened": "as §1"}, "[5]": {"molecular_target": "Histone-lysine N-methyltransferase EZH2 (Mus musculus) (UniProt Q61188)", "experiment": "Inhibition of EZH2 in mouse B16-F1 migrating cells assessed as fold change in H3K27me3-buffered regulated Ctxn1-mRNA expression at 3 uM measured by ChIP-seq analysis relative to control cells", "procedure,_shortened": "as §2"}, "[6]": {"molecular_target": "Histone-lysine N-methyltransferase EZH2 (Mus musculus) (UniProt Q61188)", "experiment": "Inhibition of EZH2 in mouse B16-F1 migrating cells assessed as fold change in H3K27me3-independent regulated Cep290-mRNA expression at 3 uM measured by […] analysis relative to control cells", "procedure,_shortened": "as §1"}, "[7]": {"molecular_target": "Histone-lysine N-methyltransferase EZH2 (Mus musculus) (UniProt Q61188)", "experiment": "Inhibition of EZH2 in mouse B16-F1 migrating cells assessed as fold change in H3K27me3-buffered regulated Dzip3-mRNA expression at 3 uM measured by […] analysis relative to control cells", "procedure,_shortened": "as §2"}, "[8]": {"molecular_target": "Histone-lysine N-methyltransferase EZH2 (Mus musculus) (UniProt Q61188)", "experiment": "Inhibition of EZH2 in mouse B16-F1 migrating cells assessed as fold change in H3K27me3-dependent regulated Gm43909-mRNA expression at 3 uM measured by […] analysis relative to control cells", "procedure,_shortened": "as §1"}, "[9]": {"molecular_target": "Histone-lysine N-methyltransferase EZH2 (Mus musculus) (UniProt Q61188)", "experiment": "Inhibition of EZH2 in mouse B16-F1 migrating cells assessed as fold change in H3K27me3-buffered regulated Tcf7l1-mRNA expression at 3 uM measured by […] analysis relative to control cells", "procedure,_shortened": "as §1"}, "[10]": {"molecular_target": "T1, RNA polymerase II (Mus musculus) (UniProt P08775+Q8CFI7+P97760+A0A3Q4L2S8+Q80UW8+P61219+P62488+Q923G2+P60898+O08740+Q63871+P62876)", "experiment": "Inhibition of RNA polymerase II in mouse B16-F1 migrating cells assessed as fold change in Cul4b-RNA stability at 0.1 mM measured by […] analysis relative to control cells", "procedure,_shortened": "(§3)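 Mouse B16-F1 melanoma cells grown to confluence on fibronectin in DMEM/10% FCS at 37 °C, 7% CO2. Migration induced by multiple scratches and 3 h incubation; unscratched controls. DRB 0.1 mM added 3 h before lysis. RNA from poly A-selected mRNA was sequenced (RNA-seq, three replicates per DRB group). Fold change computed for DRB-treated migrating vs DRB-treated control cells; cutoffs fold change >1.3, FDR <0.05.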"}, "[11]": {"molecular_target": "T1, RNA polymerase II (Mus musculus)", "experiment": "Inhibition of RNA polymerase II in mouse B16-F1 migrating cells assessed as fold change in Trappc8-RNA stability at 0.1 mM measured by […] analysis relative to control cells"}, "[12]": {"molecular_target": "T1, RNA polymerase II (Mus musculus)", "experiment": "Inhibition of RNA polymerase II in mouse B16-F1 migrating cells assessed as fold change in Lamp2-RNA stability at 0.1 mM measured by ChIP-seq analysis relative to control cells"}, "[13]": {"molecular_target": "T1, RNA polymerase II (Mus musculus)", "experiment": "Inhibition of RNA polymerase II in mouse B16-F1 migrating cells assessed as fold change in Dido1-RNA stability at 0.1 mM measured by […] analysis relative to control cells", "procedure,_shortened": "as §3"}, "[14]": {"molecular_target": "T1, RNA polymerase II (Mus musculus)", "experiment": "Inhibition of RNA polymerase II in mouse B16-F1 migrating cells assessed as fold change in Dpy19l4-RNA stability at 0.1 mM measured by ChIP-seq analysis relative to control cells"}, "[15]": {"molecular_target": "T1, RNA polymerase II (Mus musculus)", "experiment": "Inhibition of RNA polymerase II in mouse B16-F1 migrating cells assessed as fold change in Rpl7-RNA stability at 0.1 mM measured by […] analysis relative to control cells"}, "[16]": {"molecular_target": "T1, RNA polymerase II (Mus musculus)", "experiment": "Inhibition of RNA polymerase II in mouse B16-F1 migrating cells assessed as fold change in Higd1a-RNA stability at 0.1 mM measured by ChIP-seq analysis relative to control cells"}, "[17]": {"molecular_target": "T1, RNA polymerase II (Mus musculus)", "experiment": "Inhibition of RNA polymerase II in mouse B16-F1 migrating cells assessed as fold change in Fosb-RNA stability at 0.1 mM measured by ChIP-seq analysis relative to control cells"}, "[18]": {"molecular_target": "T1, RNA polymerase II (Mus musculus)", "experiment": "Inhibition of RNA polymerase II in mouse B16-F1 migrating cells assessed as fold change in Zcchc10-RNA stability at 0.1 mM measured by […] analysis relative to control cells"}, "[19]": {"molecular_target": "T1, RNA polymerase II (Mus musculus)", "experiment": "Inhibition of RNA polymerase II in mouse B16-F1 migrating cells assessed as fold change in Polr3f-RNA stability at 0.1 mM measured by […] analysis relative to control cells"}, "[20]": {"molecular_target": "T1, RNA polymerase II (Mus musculus)", "experiment": "Inhibition of RNA polymerase II in mouse B16-F1 migrating cells assessed as fold change in Rassf2-RNA stability at 0.1 mM measured by […] analysis relative to control cells"}, "[21]": {"molecular_target": "T1, RNA polymerase II (Mus musculus)", "experiment": "Inhibition of RNA polymerase II in mouse B16-F1 migrating cells assessed as fold change in Rps8-RNA stability at 0.1 mM measured by […] analysis relative to control cells"}, "[22]": {"molecular_target": "T1, RNA polymerase II (Mus musculus)", "experiment": "Inhibition of RNA polymerase II in mouse B16-F1 migrating cells assessed as fold change in Alkbh2-RNA stability at 0.1 mM measured by […] analysis relative to control cells"}, "[23]": {"molecular_target": "T1, RNA polymerase II (Mus musculus)", "experiment": "Inhibition of RNA polymerase II in mouse B16-F1 migrating cells assessed as fold change in Nrp1-RNA stability at 0.1 mM measured by […] analysis relative to control cells"}, "[24]": {"molecular_target": "T1, RNA polymerase II (Mus musculus)", "experiment": "Inhibition of RNA polymerase II in mouse B16-F1 migrating cells assessed as fold change in Zfp966-RNA stability at 0.1 mM measured by […] analysis relative to control cells"}}}
{"smiles": "CCCc1cc(C)[nH]c(=O)c1CNC(=O)c1cc(-c2ccnc(N3CCN(C)CC3)c2)cc2c1cnn2C(C)C", "values": [{"measurement": "log2FC", "setting": "[1]", "value": 0.84}, {"measurement": "log2FC", "setting": "[2]", "value": -0.87}, {"measurement": "log2FC", "setting": "[3]", "value": -0.38}, {"measurement": "log2FC", "setting": "[4]", "value": 0.48}, {"measurement": "log2FC", "setting": "[5]", "value": 0.43}, {"measurement": "log2FC", "setting": "[6]", "value": -0.62}, {"measurement": "log2FC", "setting": "[7]", "value": -0.4}, {"measurement": "log2FC", "setting": "[8]", "value": -0.39}, {"measurement": "log2FC", "setting": "[9]", "value": -0.48}]}
{"smiles": "OC[C@H]1O[C@@H](n2cnc3cc(Cl)c(Cl)cc32)[C@H](O)[C@@H]1O", "values": [{"measurement": "log2FC", "setting": "[10]", "value": -0.49}, {"measurement": "log2FC", "setting": "[11]", "value": -0.62}, {"measurement": "log2FC", "setting": "[12]", "value": -0.43}, {"measurement": "log2FC", "setting": "[13]", "value": -0.53}, {"measurement": "log2FC", "setting": "[14]", "value": -0.58}, {"measurement": "log2FC", "setting": "[15]", "value": 0.41}, {"measurement": "log2FC", "setting": "[16]", "value": 0.77}, {"measurement": "log2FC", "setting": "[17]", "value": 2.03}, {"measurement": "log2FC", "setting": "[18]", "value": -0.7}, {"measurement": "log2FC", "setting": "[19]", "value": -0.8}, {"measurement": "log2FC", "setting": "[20]", "value": -0.48}, {"measurement": "log2FC", "setting": "[21]", "value": 0.41}, {"measurement": "log2FC", "setting": "[22]", "value": 0.66}, {"measurement": "log2FC", "setting": "[23]", "value": -0.73}, {"measurement": "log2FC", "setting": "[24]", "value": -0.82}]}
